From ChEMBL document CHEMBL1140226, “Development of novel G-protein-coupled receptor 54 agonists with resistance to degradation by matrix metalloproteinase” (J Med Chem, 2008) come the findings set out here.

In series [1] the target is 72 kDa type IV collagenase (Homo sapiens) (UniProt P08253). The series is described as follows: Inhibition of MMP2 at 10 uM by fluorimetric assay. More on the design: scale not given: the % may be the effect or the level left.
In series [2] the target is Matrix metalloproteinase-9 (Homo sapiens) (UniProt P14780). The experiment in a line: Inhibition of MMP9 at 10 uM by fluorimetric assay. More on the design: scale not given: the % may be the effect or the level left.
Matrix metalloproteinase-9 (Homo sapiens), sequence (P14780 whole entry): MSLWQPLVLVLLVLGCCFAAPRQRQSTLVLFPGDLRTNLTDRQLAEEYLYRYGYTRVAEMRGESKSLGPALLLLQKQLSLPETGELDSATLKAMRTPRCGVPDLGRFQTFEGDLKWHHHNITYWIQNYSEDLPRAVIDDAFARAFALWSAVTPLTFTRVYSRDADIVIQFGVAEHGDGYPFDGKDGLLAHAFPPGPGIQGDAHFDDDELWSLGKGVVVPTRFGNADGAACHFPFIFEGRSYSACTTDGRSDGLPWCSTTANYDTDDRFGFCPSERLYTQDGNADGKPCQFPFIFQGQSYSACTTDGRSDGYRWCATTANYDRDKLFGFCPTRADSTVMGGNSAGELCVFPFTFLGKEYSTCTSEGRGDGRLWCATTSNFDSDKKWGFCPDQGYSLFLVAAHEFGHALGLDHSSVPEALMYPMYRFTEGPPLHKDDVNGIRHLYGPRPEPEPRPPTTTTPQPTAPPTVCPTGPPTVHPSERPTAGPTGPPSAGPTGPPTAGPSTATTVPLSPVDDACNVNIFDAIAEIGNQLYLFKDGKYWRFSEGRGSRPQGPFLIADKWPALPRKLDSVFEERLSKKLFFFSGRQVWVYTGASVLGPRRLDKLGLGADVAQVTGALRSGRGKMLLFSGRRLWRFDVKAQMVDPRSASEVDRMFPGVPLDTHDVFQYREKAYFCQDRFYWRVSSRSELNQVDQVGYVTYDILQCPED
Series [3] can be described thus: Stability in mouse serum assessed as half life. Type of series: ADME, cell-free. An outline of the steps:
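Peptides were incubated in murine serum and the half-life was determined.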

In series [4] the target is T1, KiSS-1 receptor (Homo sapiens, UniProt Q969F8). The series is described as follows: Displacement of [125I]kisspeptin-15 from human GPR54 expressed in CHO cell membrane. The format is cell membranes. (In general: In a radioligand displacement assay an active substance lowers the binding of a labelled ligand.)
T1 sequence (Q969F8 whole entry): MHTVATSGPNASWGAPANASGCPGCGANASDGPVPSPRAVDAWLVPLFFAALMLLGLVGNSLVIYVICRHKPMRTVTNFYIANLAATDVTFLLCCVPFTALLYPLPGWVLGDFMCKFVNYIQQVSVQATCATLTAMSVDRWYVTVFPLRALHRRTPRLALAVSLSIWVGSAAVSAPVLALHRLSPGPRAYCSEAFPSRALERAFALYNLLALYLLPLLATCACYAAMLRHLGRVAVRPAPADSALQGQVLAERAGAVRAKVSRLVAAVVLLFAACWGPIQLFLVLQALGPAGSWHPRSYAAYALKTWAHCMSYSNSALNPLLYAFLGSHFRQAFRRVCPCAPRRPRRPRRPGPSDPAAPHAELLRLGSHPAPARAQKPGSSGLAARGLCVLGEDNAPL
In series [5] the target is T1, KiSS-1 receptor. The experiment in a line: Agonist activity at human GPR54 expressed in CHO cells assessed as effect on kisspeptin-10-induced response by FLIPR assay. Type of series: functional, cell-based.
The subject of series [6] is Serum. The experiment in a line: Stability in mouse serum within 1 hr. Type of series: ADME, cell-free.
In series [7] the target is T1, KiSS-1 receptor. The experiment in a line: Ratio of IC50 of compound to IC50 of kisspeptin-10 for human GPR54.

72 kDa type IV collagenase (Homo sapiens), sequence (P08253 110-660 limits assumed): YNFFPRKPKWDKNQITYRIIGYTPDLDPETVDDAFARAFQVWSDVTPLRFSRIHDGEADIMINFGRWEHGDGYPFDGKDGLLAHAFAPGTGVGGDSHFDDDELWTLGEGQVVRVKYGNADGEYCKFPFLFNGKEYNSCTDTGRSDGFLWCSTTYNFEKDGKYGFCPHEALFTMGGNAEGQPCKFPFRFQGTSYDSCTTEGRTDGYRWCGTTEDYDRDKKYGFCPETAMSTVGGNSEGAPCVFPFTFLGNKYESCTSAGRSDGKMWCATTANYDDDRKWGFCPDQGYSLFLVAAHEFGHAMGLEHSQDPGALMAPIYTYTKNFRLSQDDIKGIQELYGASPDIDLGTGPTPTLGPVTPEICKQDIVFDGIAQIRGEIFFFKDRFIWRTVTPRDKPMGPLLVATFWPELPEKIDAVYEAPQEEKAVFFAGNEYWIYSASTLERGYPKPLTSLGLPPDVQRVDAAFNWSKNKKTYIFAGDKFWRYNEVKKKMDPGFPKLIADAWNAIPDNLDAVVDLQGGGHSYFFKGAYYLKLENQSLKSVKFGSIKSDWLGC

What is called half-life is how long it takes for the measured level to halve. As to `CC(C)C/C(=C\CCNC(=O)[C@H](Cc1ccccc1)NC(=O)c1ccc(F)cc1)C(=O)N[C@@H](CCCNC(=N)N)C(=O)N[C@@H](Cc1c[nH]c2ccccc12)C(N)=O`, the Activity in series [1] amounted to 94.5%; in series [2], 98.9%. The half-life in series [3] was 52 min.

One may read the IC50 as the concentration needed to halve the response being measured. In series [4], `CC(C)C[C@H](C[C@H](O)CNC(=O)[C@H](Cc1ccccc1)NC(=O)c1ccc(F)cc1)C(=O)N[C@@H](CCCN=C(N)N)C(=O)N[C@@H](Cc1c[nH]c2ccccc12)C(N)=O` yielded an IC50 of 0.24 nM. Also, the half-life in series [3] came to 35 min.

`CC(C)C/C(=C\[C@@H](O)CNC(=O)[C@H](Cc1ccccc1)NC(=O)c1ccc(F)cc1)C(=O)N[C@@H](CCCNC(=N)N)C(=O)N[C@@H](Cc1c[nH]c2ccccc12)C(N)=O`: the Activity in series [1] was determined as 99.1%; in series [2], 104%. In addition, the half-life in series [3] turned out to be 60 min.

What is called EC50 is the concentration that produces a half-maximal response. On to `CC(C)C[C@H](NC(=O)CNC(=O)[C@H](Cc1ccccc1)NC(=O)c1ccc(F)cc1)C(=O)N[C@@H](CCCN=C(N)N)C(=O)N[C@@H](Cc1c[nH]c2ccccc12)C(N)=O`, for which the IC50 in series [4] was determined as 0.71 nM. In series [5], the EC50 was found to be 0.45 nM. For the same compound, the half-life in series [3] came to 6.6 min.

As for `CC(C)C[C@H](NC(=O)CNC(=O)[C@H](Cc1ccccc1)NC(=O)[C@H](CO)NC(=O)[C@H](CC(N)=O)NC(=O)[C@H](Cc1c[nH]c2ccccc12)NC(=O)[C@H](CC(N)=O)NC(=O)[C@@H](N)Cc1ccc(O)cc1)C(=O)N[C@@H](CCCNC(=N)N)C(=O)N[C@@H](Cc1ccccc1)C(N)=O` [KISSPEPTIN-10], in series [6], the Stability result is recorded as “Unstable”. Besides, the IC50 in series [4] came out at 0.07 nM.

Turning to `CC(C)C[C@H](C[C@@H](O)CNC(=O)[C@H](Cc1ccccc1)NC(=O)c1ccc(F)cc1)C(=O)N[C@@H](CCCNC(=N)N)C(=O)N[C@@H](Cc1c[nH]c2ccccc12)C(N)=O`, the values for the Activity in series [1] and in series [2] were 96.2% and 109%, respectively. Also, the half-life in series [3] worked out at 54 min.

In the case of `CC(C)C[C@@H](NC(=O)CNC(=O)[C@H](Cc1ccccc1)NC(=O)c1ccc(F)cc1)C(=O)N[C@@H](CCCNC(=N)N)C(=O)N[C@@H](Cc1c[nH]c2ccccc12)C(N)=O`, in series [7], the Ratio IC50 was found to be 240. In addition, the IC50 in series [4] came out at 240 nM.

As to `CC(C)C[C@@H](C[C@H](O)CNC(=O)[C@H](Cc1ccccc1)NC(=O)c1ccc(F)cc1)C(=O)N[C@@H](CCCNC(=N)N)C(=O)N[C@@H](Cc1c[nH]c2ccccc12)C(N)=O`, the Activity came to 99.3% in series [1] and 100% in series [2]. Further, the half-life in series [3] is 120 min.

For `CC(C)C[C@H](/C=C/CNC(=O)[C@H](Cc1ccccc1)NC(=O)c1ccc(F)cc1)C(=O)N[C@@H](CCCN=C(N)N)C(=O)N[C@@H](Cc1c[nH]c2ccccc12)C(N)=O`, the EC50 in series [5] is 0.3 nM. In series [3], the half-life was determined as 38 min.

For `CC(C)C/C(=C\[C@H](O)CNC(=O)[C@H](Cc1ccccc1)NC(=O)c1ccc(F)cc1)C(=O)N[C@@H](CCCN=C(N)N)C(=O)N[C@@H](Cc1c[nH]c2ccccc12)C(N)=O`, the half-life in series [3] is 1100 min.

As for `CC(C)C[C@H](CCCNC(=O)[C@H](Cc1ccccc1)NC(=O)c1ccc(F)cc1)C(=O)N[C@@H](CCCNC(=N)N)C(=O)N[C@@H](Cc1c[nH]c2ccccc12)C(N)=O`, the Activity in series [1] was 97.1%; in series [2], 102%. Further, in series [3], the half-life stood at 45 min.

As for `CC(C)C[C@@H](C[C@@H](O)CNC(=O)[C@H](Cc1ccccc1)NC(=O)c1ccc(F)cc1)C(=O)N[C@@H](CCCNC(=N)N)C(=O)N[C@@H](Cc1c[nH]c2ccccc12)C(N)=O`, the Activity is 96.5% in series [1] and 108% in series [2].

As for `CC(C)C[C@H](NC(=O)CNC(=O)[C@H](Cc1ccccc1)NC(=O)c1ccc(F)cc1)C(=O)N[C@@H](CCCNC(=N)N)C(=O)N[C@@H](Cc1c[nH]c2ccccc12)C(N)=O`, the Ratio IC50 in series [7] is 7.3.

In series [4], `CC(C)C[C@@H](C[C@@H](O)CNC(=O)[C@H](Cc1ccccc1)NC(=O)c1ccc(F)cc1)C(=O)N[C@@H](CCCN=C(N)N)C(=O)N[C@@H](Cc1c[nH]c2ccccc12)C(N)=O` returned an IC50 of 380 nM. Further, the half-life in series [3] was 470 min.

With `CC(C)C[C@H](C[C@H](O)CNC(=O)[C@H](Cc1ccccc1)NC(=O)c1ccc(F)cc1)C(=O)N[C@@H](CCCNC(=N)N)C(=O)N[C@@H](Cc1c[nH]c2ccccc12)C(N)=O`, the values for the Activity in series [1] and in series [2] were 98.7% and 103%, respectively.

In the case of `CC(C)C/C(=C\[C@H](O)CNC(=O)[C@H](Cc1ccccc1)NC(=O)c1ccc(F)cc1)C(=O)N[C@@H](CCCNC(=N)N)C(=O)N[C@@H](Cc1c[nH]c2ccccc12)C(N)=O`, the Activity in series [1] was found to be 96.9%; in series [2] it was 103%.

In the case of `CC(C)C[C@H](/C=C/CNC(=O)[C@H](Cc1ccccc1)NC(=O)c1ccc(F)cc1)C(=O)N[C@@H](CCCNC(=N)N)C(=O)N[C@@H](Cc1c[nH]c2ccccc12)C(N)=O`, the Activity in series [1] and in series [2] was 101% throughout.
